Measured values reported in ChEMBL document CHEMBL4706706, “Structure-activity relationship and mechanistic studies for a series of cinnamyl hydroxamate histone deacetylase inhibitors” (Bioorg Med Chem, 2021).

Experiments:
Jurkat = test: Cytotoxicity against human Jurkat cells assessed as reduction in cell viability measured after 72 hrs by MTT assay; assay type: functional, cell-based
[1] = target: Histone deacetylase (Homo sapiens) (UniProt Q13547+O15379+Q9UBN7+Q92769+Q9UQL6+Q8WUI4+Q9BY41+Q96DB2+P56524+Q9UKV0+Q969S8); test: Inhibition of HDAC in human HeLa cell nuclear extracts at 100 uM relative to control; assay type: subcellular; conditions: Nucleus
Method in brief: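 Total HDAC activity measured with HeLa nuclear extract as enzyme source; single dose of 100 µM run in duplicate.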

MCF7 = test: Cytotoxicity against human MCF7 cells assessed as reduction in cell viability measured after 72 hrs by MTT assay; assay type: functional, cell-based; conditions: MCF7, 72 h
[2] = target: T1, Protein deacetylase HDAC6 (Homo sapiens, UniProt Q9UBN7); test: Inhibition of recombinant human full-length N-terminal GST-tagged HDAC6 (1 to 1215 residues) expressed in baculovirus infected Sf9 insect cells using RHKK(Ac)AMC as substrate preincubated for 5 to 10 mins followed by substrate addition and measured after 2 hrs by fluorescence assay
T1 sequence (Q9UBN7 whole entry): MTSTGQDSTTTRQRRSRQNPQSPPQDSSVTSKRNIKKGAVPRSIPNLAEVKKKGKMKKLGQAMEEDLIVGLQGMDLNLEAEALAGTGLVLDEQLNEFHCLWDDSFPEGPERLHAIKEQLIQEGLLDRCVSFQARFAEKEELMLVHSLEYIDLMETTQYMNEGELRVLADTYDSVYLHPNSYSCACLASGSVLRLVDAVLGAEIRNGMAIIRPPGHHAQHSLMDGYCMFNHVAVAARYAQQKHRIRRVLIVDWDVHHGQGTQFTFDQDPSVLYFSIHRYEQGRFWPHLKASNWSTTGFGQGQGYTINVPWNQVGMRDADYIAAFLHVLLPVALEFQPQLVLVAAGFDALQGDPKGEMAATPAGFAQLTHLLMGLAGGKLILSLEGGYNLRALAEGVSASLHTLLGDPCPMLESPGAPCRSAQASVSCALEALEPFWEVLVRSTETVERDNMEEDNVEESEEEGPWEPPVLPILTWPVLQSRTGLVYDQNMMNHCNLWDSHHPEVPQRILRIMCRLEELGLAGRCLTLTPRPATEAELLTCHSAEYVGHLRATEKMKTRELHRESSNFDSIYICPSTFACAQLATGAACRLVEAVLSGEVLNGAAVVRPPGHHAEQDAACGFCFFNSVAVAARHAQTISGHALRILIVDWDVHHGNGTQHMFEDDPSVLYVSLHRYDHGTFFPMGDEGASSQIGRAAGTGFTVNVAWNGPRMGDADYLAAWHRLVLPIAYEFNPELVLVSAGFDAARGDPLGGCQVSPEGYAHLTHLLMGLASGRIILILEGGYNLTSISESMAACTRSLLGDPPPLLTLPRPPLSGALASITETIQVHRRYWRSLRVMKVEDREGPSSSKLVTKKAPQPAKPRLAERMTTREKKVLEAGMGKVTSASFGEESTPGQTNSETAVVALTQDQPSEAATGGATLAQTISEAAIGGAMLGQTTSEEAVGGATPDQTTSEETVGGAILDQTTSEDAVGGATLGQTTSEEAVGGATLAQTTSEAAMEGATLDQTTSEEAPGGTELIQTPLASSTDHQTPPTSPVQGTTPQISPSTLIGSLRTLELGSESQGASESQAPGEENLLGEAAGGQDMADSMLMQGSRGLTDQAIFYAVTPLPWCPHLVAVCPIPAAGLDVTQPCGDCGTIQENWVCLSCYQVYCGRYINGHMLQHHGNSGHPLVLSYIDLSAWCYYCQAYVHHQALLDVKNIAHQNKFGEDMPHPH

Homo sapiens = species on record: Homo sapiens; test: Selectivity index, ratio of IC50 for inhibition of recombinant human full-length C-terminal FLAG/His-tagged HDAC1 (1 to 482 residues) expressed in baculovirus infected Sf9 insect cells to IC50 for inhibition of recombinant human full-length N-terminal GST-tagged HDAC6 (1 to 1215 residues) expressed in baculovirus infected Sf9 insect cells
HCT-116 = test: Cytotoxicity against human HCT-116 cells assessed as reduction in cell viability measured after 72 hrs by MTT assay; assay type: functional, cell-based; conditions: HCT-116, 72 h
NAMALVA = test: Cytotoxicity against human NAMALVA cells assessed as reduction in cell viability measured after 72 hrs by MTT assay; assay type: functional, cell-based
Histone deacetylase 1 = Histone deacetylase 1 (Homo sapiens, UniProt Q13547); test: Inhibition of recombinant human full-length C-terminal FLAG/His-tagged HDAC1 (1 to 482 residues) expressed in baculovirus infected Sf9 insect cells using RHKK(Ac)AMC as substrate preincubated for 5 to 10 mins followed by substrate addition and measured after 2 hrs by fluorescence assay
Histone deacetylase 1, sequence (Q13547 whole entry, the tested form may be a part): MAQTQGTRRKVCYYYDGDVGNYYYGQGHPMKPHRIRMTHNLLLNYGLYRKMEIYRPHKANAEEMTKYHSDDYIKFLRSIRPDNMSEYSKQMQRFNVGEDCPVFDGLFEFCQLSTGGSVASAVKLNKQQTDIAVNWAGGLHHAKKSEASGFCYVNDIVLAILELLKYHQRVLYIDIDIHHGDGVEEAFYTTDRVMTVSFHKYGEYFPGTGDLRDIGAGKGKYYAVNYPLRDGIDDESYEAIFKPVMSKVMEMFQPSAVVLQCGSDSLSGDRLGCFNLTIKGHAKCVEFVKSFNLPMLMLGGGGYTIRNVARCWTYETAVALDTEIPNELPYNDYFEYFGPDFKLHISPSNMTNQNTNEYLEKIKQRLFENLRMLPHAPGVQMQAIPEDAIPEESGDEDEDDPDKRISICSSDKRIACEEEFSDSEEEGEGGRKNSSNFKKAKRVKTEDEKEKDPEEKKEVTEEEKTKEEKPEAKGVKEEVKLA

| inhibition [1] | IC50 [2] | IC50 (Histone deacetylase 1) | Structure (SMILES) | IC50 (Jurkat) | IC50 (MCF7) | Ratio IC50 (Homo sapiens) | IC50 (HCT-116) | IC50 (NAMALVA) |
| --- | --- | --- | --- | --- | --- | --- | --- | --- |
| 92% | 20.7 nM | 1320 nM | O=C(Nc1ccc(Cl)cc1)Nc1ccc(C(=O)NO)cc1 | 1060 nM | > 50000 nM | 64 | > 50000 nM | 870 nM |
| 98% | 105 nM | 941 nM | O=C(CCc1ccc(NC(=O)Nc2ccc(Cl)cc2)cc1)NO | 410 nM | > 50000 nM | 9 | 17900 nM | 370 nM |
